Experimental data as given in ChEMBL document CHEMBL4330127, “Discovery of Novel Pyruvate Dehydrogenase Kinase 4 Inhibitors for Potential Oral Treatment of Metabolic Diseases” (J Med Chem, 2019).
Active and inactive are the calls of the source. No cut-off for these calls is given here.

Tests used:
[1] = biological target: T1, [Pyruvate dehydrogenase (acetyl-transferring)] kinase isozyme 4, mitochondrial (Homo sapiens, UniProt Q16654); assay: Inhibition of PDK4 (unknown origin)
Target sequence in this assay (Q16654 whole entry): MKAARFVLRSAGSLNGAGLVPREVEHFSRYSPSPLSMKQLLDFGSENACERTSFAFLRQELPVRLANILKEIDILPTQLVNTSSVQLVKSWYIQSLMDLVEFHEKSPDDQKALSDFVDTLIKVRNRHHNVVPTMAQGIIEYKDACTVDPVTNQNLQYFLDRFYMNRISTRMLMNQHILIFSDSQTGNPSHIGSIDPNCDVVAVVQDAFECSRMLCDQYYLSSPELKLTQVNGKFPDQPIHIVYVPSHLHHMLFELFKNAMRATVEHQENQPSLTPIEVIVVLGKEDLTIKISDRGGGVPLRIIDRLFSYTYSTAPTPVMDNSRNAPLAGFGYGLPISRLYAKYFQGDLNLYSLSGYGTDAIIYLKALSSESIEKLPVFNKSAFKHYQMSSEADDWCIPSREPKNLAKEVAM

[2] = biological target: T1, [Pyruvate dehydrogenase (acetyl-transferring)] kinase isozyme 4, mitochondrial; assay: Inhibition of PDK4 in HEK293T cells assessed as reduction in PDHE1alpha phosphorylation at Ser-293 residue by measuring phosphorylated PDHE1alpha level at 10 uM after 24 hrs by Western blot analysis; assay type: cell-based
Summary of the method: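 HEK293T cells grown in high-glucose DMEM with 10% FBS at 37 °C, 5% CO2. Medium renewed after 24 h, then cells exposed to compound for 24 h and lysed. 20 μg protein per lane Western blotted with antibodies to phospho-PDHE1α Ser232, Ser293 and Ser300 and to total PDHE1α. Band intensity quantified relative to control; triplicate.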
Target sequence in this assay (Q16654 whole entry, looked up): as the sequence (Q16654 whole entry) above

[3] = biological target: Cytochrome P450 2C19 (Homo sapiens, UniProt P33261); assay: Inhibition of CYP2C19 in human liver microsomes assessed as reduction in omeprazole hydroxylation by tandem mass spectrometry analysis; assay type: ADME
Summary of the method: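 Pooled human liver microsomes incubated with compound at 0–50 μM final; CYP probe activities (phenacetin O-deethylation for 1A2, tolbutamide 4-hydroxylation for 2C9, omeprazole hydroxylation for 2C19, dextromethorphan O-demethylation for 2D6) run as a cocktail incubation and quantified by tandem MS; duplicates; IC50 derived.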

[4] = biological target: UDP-glucuronosyltransferase 1A1 (Homo sapiens, UniProt P22309); assay: Inhibition of UGT1A1 in human liver microsomes assessed as reduction in SN-38 glucuronidation by tandem mass spectrometry analysis; assay type: ADME
Summary of the method: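 Pooled human liver microsomes; test compound at final 0–50 μM in a cocktail incubation with probe substrates: midazolam 1′-hydroxylation (CYP3A), SN-38 glucuronidation (UGT1A1), trifluoperazine N-glucuronidation (UGT1A4), mycophenolic acid glucuronidation (UGT1A9), naloxone 3-glucuronidation (UGT2B7). Metabolites measured by tandem MS; IC50 determined; duplicate.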

[5] = test system: HFL1; assay: Cytotoxicity against HFL1 cells; assay type: cell-based; conditions: Homo sapiens
[6] = Clearance in rat at 5 mg/kg, iv; assay type: ADME, organism-based; conditions: in vivo
Summary of the method: (§1)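 Male rats given a single dose, 5 mg/kg intravenously or 10 mg/kg orally. Plasma PK parameters were reported as mean ± SD: AUCt, AUC∞, Cmax, Tmax, T1/2, CL, Vss and oral bioavailability F.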

[7] = Tmax in rat at 10 mg/kg, po; assay type: ADME, organism-based; conditions: in vivo
[8] = Cmax in rat at 10 mg/kg, po; assay type: ADME, organism-based; parameters: dose 10 mg/kg, route oral; conditions: in vivo; summary of the method: as §1
[9] = Half life in rat at 10 mg/kg, po; assay type: ADME, organism-based; conditions: in vivo; summary of the method: as §1
[10] = AUC (0 to infinity) in rat at 10 mg/kg, po; assay type: ADME, organism-based; parameters: dose 10 mg/kg, route oral, time infinity; conditions: in vivo; summary of the method: as §1
[11] = biological target: RAC-alpha serine/threonine-protein kinase (Mus musculus) (UniProt P31750); assay: Increase in AKT phosphorylation at Ser-473 residue in mouse AML-12 cells at 10 uM after 24 hrs by Western blot analysis; assay type: cell-based
Summary of the method: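 AML12 hepatocytes challenged with palmitate, then exposed to 10 μM compound or vehicle (5 mM DCA as reference) for 24 h; p-Akt read by Western blot of cell lysates.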

[12] = biological target: Cellular tumor antigen p53 (Homo sapiens) (UniProt P04637); assay: Induction of p53 phosphorylation at Ser-15 residue in human HCT116 cells after 24 hrs by Western blot analysis; assay type: cell-based
Summary of the method: (§2)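 HCT116 and RKO cells given a range of compound doses for 24 h; lysates probed by Western blot for apoptosis-related proteins (p53, BAX, BCLxL).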

[13] = test system: HCT-116; assay: Induction of apoptosis in human HCT116 cells assessed as decrease in Bcl-XL expression at 10 to 50 uM after 24 hrs by Western blot analysis; assay type: functional, cell-based; summary of the method: as §2
[14] = test system: RKO; assay: Antiproliferative activity against human RKO cells up to 50 uM up to 72 hrs by CCK8 assay; assay type: functional, cell-based
Summary of the method: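 HCT116 and RKO cells were treated with compound alone or with oxaliplatin and grown for 0–72 h. Viability was read by CCK-8 colorimetry at 450 nm.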

[15] = test system: HCT-116; assay: Induction of apoptosis in human HCT116 cells after 24 hrs by Annexin V/propidium iodide staining based flow cytometry; assay type: functional, cell-based
[16] = test system: HCT-116; assay: Induction of apoptosis in human HCT116 cells assessed as late apoptotic cells at 10 uM after 24 hrs by Annexin V/propidium iodide staining based flow cytometry (reference value: 8.36%); assay type: functional
[17] = test system: HCT-116; assay: Induction of apoptosis in human HCT116 cells assessed as live cells at 25 uM after 24 hrs by Annexin V/propidium iodide staining based flow cytometry (reference value: 84.4%); assay type: functional
[18] = test system: HCT-116; assay: Induction of apoptosis in human HCT116 cells assessed as early apoptotic cells at 25 uM after 24 hrs by Annexin V/propidium iodide staining based flow cytometry (reference value: 4.36%); assay type: functional
[19] = test system: HCT-116; assay: Induction of apoptosis in human HCT116 cells assessed as late apoptotic cells at 50 uM after 24 hrs by Annexin V/propidium iodide staining based flow cytometry (reference value: 8.36%); assay type: functional
[20] = test system: HCT-116; assay: Induction of apoptosis in human HCT116 cells assessed as necrotic cells at 25 uM after 24 hrs in presence of oxaliplatin by Annexin V/propidium iodide staining based flow cytometry (reference value: 21.2%); assay type: functional
[21] = test system: HCT-116; assay: Cell cycle arrest in human HCT116 cells assessed as accumulation at G2/M phase at 10 uM after 24 hrs propidium iodide staining based flow cytometry (reference value: 22.2%); assay type: functional
Summary of the method: (§3)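 HCT116 and RKO cells were treated with compound alone or with oxaliplatin for 24 h before harvest. Cells were stained with propidium iodide, and DNA content was analysed by flow cytometry. Cell-cycle phase populations, including sub-G1, are given as percentages.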

[22] = test system: HCT-116; assay: Cell cycle arrest in human HCT116 cells assessed as accumulation at G1/G0 phase at 50 uM after 24 hrs propidium iodide staining based flow cytometry (reference value: 42%); assay type: functional; summary of the method: as §3
[23] = test system: HCT-116; assay: Cell cycle arrest in human HCT116 cells assessed as accumulation at S phase at 50 uM after 24 hrs propidium iodide staining based flow cytometry (reference value: 18%); assay type: functional; summary of the method: as §3
[24] = test system: RKO; assay: Induction of apoptosis in human RKO cells assessed as late apoptotic cells at 10 uM after 24 hrs by Annexin V/propidium iodide staining based flow cytometry (reference value: 7.42%); assay type: functional
[25] = test system: RKO; assay: Induction of apoptosis in human RKO cells assessed as late apoptotic cells at 25 uM after 24 hrs by Annexin V/propidium iodide staining based flow cytometry (reference value: 7.42%); assay type: functional
[26] = test system: RKO; assay: Induction of apoptosis in human RKO cells assessed as live cells at 25 uM after 24 hrs in presence of oxaliplatin by Annexin V/propidium iodide staining based flow cytometry (reference value: 86.4%); assay type: functional
[27] = test system: RKO; assay: Induction of apoptosis in human RKO cells assessed as late apoptotic cells at 25 uM after 24 hrs in presence of oxaliplatin by Annexin V/propidium iodide staining based flow cytometry (reference value: 7.02%); assay type: functional
[28] = test system: RKO; assay: Cell cycle arrest in human RKO cells assessed as accumulation at sub-G1 phase at 10 uM after 24 hrs propidium iodide staining based flow cytometry (reference value: 17.6%); assay type: functional
[29] = test system: RKO; assay: Cell cycle arrest in human RKO cells assessed as accumulation at S phase at 25 uM after 24 hrs propidium iodide staining based flow cytometry (reference value: 19.2%); assay type: functional
[30] = test system: RKO; assay: Cell cycle arrest in human RKO cells assessed as accumulation at S phase at 50 uM after 24 hrs propidium iodide staining based flow cytometry (reference value: 19.2%); assay type: functional

Sequence of Cytochrome P450 2C19 (P33261 whole entry): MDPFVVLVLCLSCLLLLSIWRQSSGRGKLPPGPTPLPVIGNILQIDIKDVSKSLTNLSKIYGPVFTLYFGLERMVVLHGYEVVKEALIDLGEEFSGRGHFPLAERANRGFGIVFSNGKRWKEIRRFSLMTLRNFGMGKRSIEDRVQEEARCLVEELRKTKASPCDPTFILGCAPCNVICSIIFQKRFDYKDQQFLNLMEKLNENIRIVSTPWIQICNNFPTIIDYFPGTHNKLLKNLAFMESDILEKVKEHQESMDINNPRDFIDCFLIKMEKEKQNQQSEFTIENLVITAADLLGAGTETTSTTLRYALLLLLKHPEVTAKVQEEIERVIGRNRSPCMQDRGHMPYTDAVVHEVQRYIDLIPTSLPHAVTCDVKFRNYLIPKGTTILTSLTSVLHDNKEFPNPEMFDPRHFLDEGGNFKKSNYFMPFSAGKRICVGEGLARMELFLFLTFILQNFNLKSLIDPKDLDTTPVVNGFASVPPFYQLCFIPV
Sequence of Cellular tumor antigen p53 (Homo sapiens) (P04637 whole entry, looked up): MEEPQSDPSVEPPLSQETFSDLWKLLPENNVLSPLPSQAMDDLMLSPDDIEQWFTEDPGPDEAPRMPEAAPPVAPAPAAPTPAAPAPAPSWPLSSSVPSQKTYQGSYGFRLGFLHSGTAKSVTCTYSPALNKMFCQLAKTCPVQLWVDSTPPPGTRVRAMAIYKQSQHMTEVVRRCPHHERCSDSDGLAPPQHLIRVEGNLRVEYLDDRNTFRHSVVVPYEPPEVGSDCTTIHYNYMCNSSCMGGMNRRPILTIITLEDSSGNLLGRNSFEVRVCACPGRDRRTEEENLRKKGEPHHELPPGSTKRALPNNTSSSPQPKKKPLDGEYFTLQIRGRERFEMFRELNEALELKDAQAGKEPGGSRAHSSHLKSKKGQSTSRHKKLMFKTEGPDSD
Sequence of RAC-alpha serine/threonine-protein kinase (Mus musculus) (P31750 whole entry): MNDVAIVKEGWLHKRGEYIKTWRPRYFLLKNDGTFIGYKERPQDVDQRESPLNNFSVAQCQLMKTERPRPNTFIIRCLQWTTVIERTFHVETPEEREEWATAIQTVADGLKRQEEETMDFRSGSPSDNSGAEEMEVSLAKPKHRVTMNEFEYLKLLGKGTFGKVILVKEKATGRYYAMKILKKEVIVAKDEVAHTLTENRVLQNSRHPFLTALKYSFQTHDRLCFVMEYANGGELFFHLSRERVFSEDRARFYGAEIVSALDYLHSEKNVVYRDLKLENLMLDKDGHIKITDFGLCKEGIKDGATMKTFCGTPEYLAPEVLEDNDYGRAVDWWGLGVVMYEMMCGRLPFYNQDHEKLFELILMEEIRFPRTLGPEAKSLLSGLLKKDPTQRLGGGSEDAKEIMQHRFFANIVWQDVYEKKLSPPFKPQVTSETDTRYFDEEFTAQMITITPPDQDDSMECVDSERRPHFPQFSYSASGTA
Sequence of UDP-glucuronosyltransferase 1A1 (P22309 whole entry): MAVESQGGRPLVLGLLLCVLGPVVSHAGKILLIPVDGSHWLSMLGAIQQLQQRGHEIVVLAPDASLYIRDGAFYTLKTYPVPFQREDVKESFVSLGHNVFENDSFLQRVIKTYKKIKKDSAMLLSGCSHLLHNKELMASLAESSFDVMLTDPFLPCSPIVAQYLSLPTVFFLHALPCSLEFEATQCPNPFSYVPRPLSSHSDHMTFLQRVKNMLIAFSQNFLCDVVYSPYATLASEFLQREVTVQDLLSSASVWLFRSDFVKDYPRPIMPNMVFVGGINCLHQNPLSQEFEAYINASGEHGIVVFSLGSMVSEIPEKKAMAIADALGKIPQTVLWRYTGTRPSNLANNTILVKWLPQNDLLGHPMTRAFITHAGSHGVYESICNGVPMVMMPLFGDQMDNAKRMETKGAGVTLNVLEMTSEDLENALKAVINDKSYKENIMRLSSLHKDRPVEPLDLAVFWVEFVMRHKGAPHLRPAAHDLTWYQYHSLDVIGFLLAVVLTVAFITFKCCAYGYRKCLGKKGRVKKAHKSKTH

## Cl.O=C1c2ccccc2C(=O)c2c1cccc2-c1cnn(C2CCNCC2)c1
[1]
  IC50: 0.084 µM
[2]
  fold change (FC): 0.18
[3]
  IC50: 42.4 µM
[4]
  IC50: > 50 µM
[5]
  IC50: 36.5 µM
[6]
  clearance: 11.4 mL/min/kg
[7]
  Tmax: 6 h
[8]
  Cmax: 565 ng/mL
[9]
  half-life: 21.6 h
[10]
  AUC(0-inf): 18500 ng·h/mL
[11]
  Activity: Active
[12]
  Activity: Dose-dependent effect
[13]
  Activity: Active
[14]
  Activity: Active
[15]
  Activity: Dose-dependent effect
[16]
  Activity: 7.1%
[17]
  Activity: 49.4%
[18]
  Activity: 7.1%
[19]
  Activity: 54.5%
[20]
  Activity: 25.9%
[21]
  Activity: 14.9%
[22]
  Activity: 11.2%
[23]
  Activity: 5.3%
[24]
  Activity: 11.2%
[25]
  Activity: 39.4%
[26]
  Activity: 36.8%
[27]
  Activity: 33.8%
[28]
  Activity: 21.4%
[29]
  Activity: 6%
[30]
  Activity: 2.7%
